According to PMC9399017 (European Journal of Drug Metabolism and Pharmacokinetics, 2022):
“And” between values parts separate entries of the source, which are not always exact repeats. Identical values can stand only once. Blank lines part the entries; values can stand above or below the compound they belong to.

Tests used:
[1] = Population pharmacokinetic; type: in vivo, human (patients with advanced cancers); conditions: for Duration of constant (zero-order) release into depot, D1, capsule, Estimate (% RSE): hard gelatin capsule
Procedure, shortened: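 Patients took immediate-release capsules or film-coated tablets orally. Sampling was intensive in cycle 1 and sparse for up to 5 cycles. Lithium-heparin blood was processed to plasma within about 30 min, protein-precipitated, and measured by validated LC-MS/MS (2.00‒500 ng/mL; LLOQ 2.00 ng/mL). FOCE-I mixed-effects fits tested 1–3-compartment models with fixed allometric weight exponents and per-cycle interoccasion variability. Percentiles came from bootstrap.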

[2] = test system: major CYP isoenzymes, including CYP3A4; conditions: in vitro; cited from earlier work
CYP3A = conditions: humans; cited from earlier work
[3] = between-subject variability, NONMEM estimate
[4] = between-subject variability, bootstrap
[5] = final PopPK model, NONMEM estimate

Dose proportionality (post hoc ETA versus dose) ([1]; 5 to 30 mg lucitanib, visual inspection): consistent with dose proportionality | Effect of co-administration of fulvestrant on lucitanib pharmacokinetics ([1]; 17 of 403 patients with concomitant fulvestrant): no effect | Residual error (proportional), Estimate (% RSE) ([1]; NONMEM estimate): 33.6% (2.30%) | CL/F BSV (log-proportional), Estimate (% RSE) [1, 3]: 47.8% (5.69%) | D1 BSV (log-proportional), Estimate (% RSE) [1, 3]: 60.1% (18.6%) | Vc/F BSV (log-proportional), Estimate (% RSE) [1, 3]: 58.6% (6.97%) | Vp/F BSV (log-proportional), Estimate (% RSE) [1, 3]: 76.7% (9.10%) | CL/F BSV (log-proportional), Bootstrap median (2.5th, 97.5th percentile) [1, 4]: 47.5% (42.8%, 53.2%) | D1 BSV (log-proportional), Bootstrap median (2.5th, 97.5th percentile) [1, 4]: 58.7% (41.3%, 75.8%) | Vc/F BSV (log-proportional), Bootstrap median (2.5th, 97.5th percentile) [1, 4]: 58.9% (51.3%, 67.5%) | Vp/F BSV (log-proportional), Bootstrap median (2.5th, 97.5th percentile) [1, 4]: 75.2% (60.0%, 88.8%) | Residual error (proportional), Bootstrap median (2.5th, 97.5th percentile) ([1]; bootstrap): 33.5% (32.0%, 34.8%) | Duration of constant release into depot for capsule, D1, Bootstrap median (2.5th, 97.5th percentile) ([1]; capsule, nonparametric bootstrap): 0.812 (0.629, 0.956) h | Effect of concomitant proton pump inhibitors on lucitanib absorption ([1]; concomitant PPI): no clinically significant effect | Ratio of F with concomitant PPI/without PPI, 95% CI ([1]; concomitant proton pump inhibitor, n = 152, not significant): 0.83–1.08 | Reduction in F with concomitant PPI (estimated effect size) ([1]; concomitant proton pump inhibitor, not clinically significant): 6.5% | CL/F and Vc/F correlation, Estimate (% RSE) ([1]; correlation of random effects, NONMEM estimate): 0.596 (6.30%) | CL/F and Vc/F correlation, Bootstrap median (2.5th, 97.5th percentile) ([1]; correlation of random effects, bootstrap): 0.595 (0.469, 0.721) | Duration of zero-order release, D1, tablet ([1]; film-coated tablet, final PopPK model): 0.243 h | Apparent central volume, Vc/F, Estimate (% RSE) [1, 5]: 63.8 (5.08%) L/70 kg | Apparent distribution clearance, Q/F, Estimate (% RSE) [1, 5]: 6.23 (8.41%) L/h/70 kg | Apparent peripheral volume, Vp/F, Estimate (% RSE) [1, 5]: 69.1 (6.81%) L/70 kg | Effect of formulation on D1 (tablet to capsule ratio), Estimate (% RSE) [1, 5]: 0.299 (19.4%) | First-order absorption rate constant, Ka, Estimate (% RSE) [1, 5]: 4.86 1/h and 4.86 (12.6%) 1/h | Apparent clearance, CL/F, Estimate (% RSE) ([1]; final PopPK model, NONMEM estimate, oral 5-30 mg QD, 403 patients): 1.90 (2.75%) L/h/70 kg | Duration of constant (zero-order) release into depot, D1, capsule, Estimate (% RSE) ([1]; final PopPK model): 0.814 (22.2%) h | Duration of constant (zero-order) release into depot, D1, capsule, Estimate (% RSE) ([1]; final PopPK model, listed as Lucitanib): 0.814 h | half-life ([1]; human, plasma, oral): 8.58 min | Apparent central volume, Vc/F, Bootstrap median (2.5th, 97.5th percentile) ([1]; nonparametric bootstrap): 63.4 (57.3, 70.6) L/70 kg | Apparent distribution clearance, Q/F, Bootstrap median (2.5th, 97.5th percentile) ([1]; nonparametric bootstrap): 6.30 (5.29, 7.72) L/h/70 kg | Apparent peripheral volume, Vp/F, Bootstrap median (2.5th, 97.5th percentile) ([1]; nonparametric bootstrap): 68.9 (61.0, 79.1) L/70 kg | Effect of formulation on D1 (tablet to capsule ratio), Bootstrap median (2.5th, 97.5th percentile) ([1]; nonparametric bootstrap): 0.343 (0.178, 0.630) | First-order absorption rate constant, Ka, Bootstrap median (2.5th, 97.5th percentile) ([1]; nonparametric bootstrap): 4.77 (2.94, 8.21) 1/h | Apparent clearance, CL/F, Bootstrap median (2.5th, 97.5th percentile) ([1]; nonparametric bootstrap, 1000 replicates): 1.90 (1.80, 2.00) L/h/70 kg | D1 values, both immediate-release formulations ([1]; tablet and capsule): < 1 h | D1 shorter for tablets versus capsules ([1]; tablet vs capsule): 70%
Compound: CNC(=O)c1cccc2cc(Oc3ccnc4cc(OCC5(N)CC5)c(OC)cc34)ccc12 [lucitanib]
Variance in Vc/F explained by body weight ([1]; present dataset): 11%

Compound: C[C@]12CC[C@@H]3c4ccc(O)cc4C[C@@H](CCCCCCCCC[S+]([O-])CCCC(F)(F)C(F)(F)F)[C@H]3[C@@H]1CC[C@@H]2O (stereo partly drawn) [Fulvestrant, fulvestrant]
Inhibition of major CYP isoenzymes [2]: did not significantly inhibit | Change in exposure to a CYP3A substrate (midazolam) (CYP3A): nor did it change the exposure
